Columns and labels:
[1] = molecular target: Hepatocyte growth factor receptor (Homo sapiens) (UniProt P08581); assay: Inhibition of MET assessed as enzyme residual activity at 10 uM relative to untreated control
Summary of the method: (§1)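 Residual kinase activity at 10 μM compound, determined by a commercial kinase profiling service (Millipore) across 15 kinases of different classes. Each compound tested in duplicate.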

[2] = molecular target: Epidermal growth factor receptor (Homo sapiens) (UniProt P00533); assay: Inhibition of EGFR assessed as enzyme residual activity at 10 uM relative to untreated control; summary of the method: as §1
[3] = molecular target: Protein kinase C alpha type (Homo sapiens) (UniProt P17252); assay: Inhibition of PKCalpha assessed as enzyme residual activity at 10 uM relative to untreated control; summary of the method: as §1
MKN-45 [4] = assay: Induction of apoptosis in human MKN45 assessed as accumulation at subG1 phase at 10 uM incubated for 7 days by flow cytometry (reference value: 10.9 +/- 3.2%); type: functional
MKN-45 [5] = assay: Cytotoxic activity against human MKN45 cells assessed as cell viability at 20 uM incubated for 5 days by MTT assay; type: functional; conditions: MKN-45, 120 h, read-out: Activity
Summary of the method: (§2)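 MTT viability: exponentially growing cells, 10 000 viable cells/well in RPMI plated overnight, then exposed to test compounds for 3 days (HT-29, Molm-14) or 5 days (Mkn-45) at 37 °C, 5% CO2. MTT added for 4 h, then SDS/HCl solubilization overnight and absorbance read at 562 nm. Viability is expressed relative to untreated cells (100%). Triplicate.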

[6] = molecular target: Platelet-derived growth factor receptor beta (Homo sapiens) (UniProt P09619); assay: Inhibition of PDGFRbeta assessed as enzyme residual activity at 10 uM relative to untreated control; summary of the method: as §1
Chain of Platelet-derived growth factor receptor beta (Homo sapiens) (P09619 whole entry): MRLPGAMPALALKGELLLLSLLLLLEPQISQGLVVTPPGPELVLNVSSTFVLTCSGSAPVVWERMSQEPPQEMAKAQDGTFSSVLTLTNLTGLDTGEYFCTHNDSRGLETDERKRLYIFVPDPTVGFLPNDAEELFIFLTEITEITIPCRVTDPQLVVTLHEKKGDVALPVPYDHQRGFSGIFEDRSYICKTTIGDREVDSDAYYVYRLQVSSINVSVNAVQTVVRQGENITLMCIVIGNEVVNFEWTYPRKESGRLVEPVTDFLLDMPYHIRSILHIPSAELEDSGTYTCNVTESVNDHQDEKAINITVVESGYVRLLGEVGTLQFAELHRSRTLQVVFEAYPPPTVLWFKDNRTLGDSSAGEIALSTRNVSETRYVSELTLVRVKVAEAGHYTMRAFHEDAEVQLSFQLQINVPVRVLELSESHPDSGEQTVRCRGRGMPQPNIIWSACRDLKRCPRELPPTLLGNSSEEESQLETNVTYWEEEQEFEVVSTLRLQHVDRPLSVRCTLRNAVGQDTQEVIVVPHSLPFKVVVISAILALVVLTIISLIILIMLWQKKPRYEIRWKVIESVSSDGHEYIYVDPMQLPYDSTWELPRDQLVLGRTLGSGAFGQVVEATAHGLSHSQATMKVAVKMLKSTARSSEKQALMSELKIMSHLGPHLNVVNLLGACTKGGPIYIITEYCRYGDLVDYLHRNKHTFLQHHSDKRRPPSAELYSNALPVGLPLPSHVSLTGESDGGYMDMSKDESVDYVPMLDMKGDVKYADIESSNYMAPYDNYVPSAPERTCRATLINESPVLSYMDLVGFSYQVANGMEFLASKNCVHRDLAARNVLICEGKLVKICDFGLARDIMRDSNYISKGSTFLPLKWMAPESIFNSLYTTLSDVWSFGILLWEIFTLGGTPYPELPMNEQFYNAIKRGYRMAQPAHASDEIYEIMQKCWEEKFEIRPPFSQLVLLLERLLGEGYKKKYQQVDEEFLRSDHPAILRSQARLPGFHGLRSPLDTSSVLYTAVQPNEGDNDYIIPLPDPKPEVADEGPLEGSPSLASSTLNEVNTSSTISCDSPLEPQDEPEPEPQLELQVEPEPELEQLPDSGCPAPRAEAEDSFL

MKN-45 [7] = assay: Cytotoxic activity against human MKN45 cells assessed as cell viability at 1 uM incubated for 5 days by MTT assay; type: functional; conditions: MKN-45, 120 h, read-out: Activity; summary of the method: as §2
MKN-45 [8] = assay: Cytotoxic activity against human MKN45 cells assessed as cell viability at 10 uM incubated for 5 days by MTT assay; type: functional; conditions: MKN-45, 120 h, read-out: Activity; summary of the method: as §2
[9] = molecular target: Protein kinase C gamma type (Homo sapiens) (UniProt P05129); assay: Inhibition of PKCgamma assessed as enzyme residual activity at 10 uM relative to untreated control; summary of the method: as §1
[10] = Inhibition of angiogenesis in chick embryo model assessed as reduction in vessel growth at 26 nM incubated for 24 hrs; type: functional, Gallus gallus
Summary of the method: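 White leghorn eggs incubated at 37.5 °C, 62% humidity. At 70 h, albumen removed and shell windowed. From 75 h, 15 agarose pellets (from a 26 mM DMSO stock in 2% agarose; final concentration 26 nM) placed on the area vasculosa.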

HUVEC [11] = assay: Induction of apoptosis in human HUVEC assessed as accumulation at subG1 phase at 0.79 uM incubated for 4 days by flow cytometry (reference value: 15.4 +/- 1.5%); type: functional
[12] = molecular target: Angiopoietin-1 receptor (Homo sapiens) (UniProt Q02763); assay: Inhibition of TIE2 assessed as enzyme residual activity at 10 uM relative to untreated control; summary of the method: as §1
Chain of Angiopoietin-1 receptor (Homo sapiens) (Q02763 whole entry): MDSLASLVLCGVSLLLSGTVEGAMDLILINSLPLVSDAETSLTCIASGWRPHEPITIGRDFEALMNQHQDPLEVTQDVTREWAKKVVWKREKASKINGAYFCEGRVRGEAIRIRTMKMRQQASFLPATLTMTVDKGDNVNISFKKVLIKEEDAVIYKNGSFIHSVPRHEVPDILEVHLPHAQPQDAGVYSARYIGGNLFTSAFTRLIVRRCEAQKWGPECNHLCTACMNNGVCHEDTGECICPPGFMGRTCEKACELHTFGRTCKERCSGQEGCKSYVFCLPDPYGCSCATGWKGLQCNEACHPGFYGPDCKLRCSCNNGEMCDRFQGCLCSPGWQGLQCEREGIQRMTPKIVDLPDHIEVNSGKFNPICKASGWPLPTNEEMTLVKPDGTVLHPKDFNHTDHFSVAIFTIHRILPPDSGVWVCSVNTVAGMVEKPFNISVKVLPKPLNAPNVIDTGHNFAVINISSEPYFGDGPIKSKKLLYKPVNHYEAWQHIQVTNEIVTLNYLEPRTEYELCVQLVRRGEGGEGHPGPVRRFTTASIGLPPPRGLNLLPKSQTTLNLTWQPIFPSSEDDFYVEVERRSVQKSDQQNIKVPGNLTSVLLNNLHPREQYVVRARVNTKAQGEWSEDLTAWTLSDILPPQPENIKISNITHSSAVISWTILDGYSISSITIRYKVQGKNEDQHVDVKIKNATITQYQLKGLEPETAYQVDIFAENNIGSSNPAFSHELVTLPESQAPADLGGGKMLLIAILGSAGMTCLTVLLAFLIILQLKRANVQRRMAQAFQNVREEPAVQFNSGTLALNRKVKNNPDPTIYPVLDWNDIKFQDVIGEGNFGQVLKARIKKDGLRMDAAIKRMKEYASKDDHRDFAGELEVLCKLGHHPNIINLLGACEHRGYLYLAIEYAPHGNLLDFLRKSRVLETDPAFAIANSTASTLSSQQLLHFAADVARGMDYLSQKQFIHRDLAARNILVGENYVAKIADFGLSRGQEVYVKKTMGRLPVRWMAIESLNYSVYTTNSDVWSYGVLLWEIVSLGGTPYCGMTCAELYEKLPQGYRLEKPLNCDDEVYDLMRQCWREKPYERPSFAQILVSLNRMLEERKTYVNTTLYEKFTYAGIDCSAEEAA

[13] = molecular target: Vascular endothelial growth factor receptor 2 (Homo sapiens, UniProt P35968); assay: Inhibition of VEGFR2 assessed as enzyme residual activity at 10 uM relative to untreated control; summary of the method: as §1
MKN-45 [14] = assay: Induction of apoptosis in human MKN45 assessed as accumulation at subG1 phase at 5 uM incubated for 7 days by flow cytometry (reference value: 10.9 +/- 3.2%); type: functional
MKN-45 [15] = assay: Cytotoxic activity against human MKN45 cells assessed as cell viability at 5 uM incubated for 5 days by MTT assay; type: functional; conditions: MKN-45, 120 h, read-out: Activity; summary of the method: as §2
MKN-45 [16] = assay: Induction of apoptosis in human MKN45 assessed as accumulation at subG1 phase at 15 uM incubated for 7 days by flow cytometry (reference value: 10.9 +/- 3.2%); type: functional
[17] = molecular target: Cyclin-dependent kinase 1/cyclin B1 (Homo sapiens) (UniProt P06493+P14635); assay: Inhibition of CDK1/cyclinB assessed as enzyme residual activity at 10 uM relative to untreated control; type: protein-complex assay; summary of the method: as §1
Chain of Cyclin-dependent kinase 1/cyclin B1 (Homo sapiens) (P06493 whole entry, looked up): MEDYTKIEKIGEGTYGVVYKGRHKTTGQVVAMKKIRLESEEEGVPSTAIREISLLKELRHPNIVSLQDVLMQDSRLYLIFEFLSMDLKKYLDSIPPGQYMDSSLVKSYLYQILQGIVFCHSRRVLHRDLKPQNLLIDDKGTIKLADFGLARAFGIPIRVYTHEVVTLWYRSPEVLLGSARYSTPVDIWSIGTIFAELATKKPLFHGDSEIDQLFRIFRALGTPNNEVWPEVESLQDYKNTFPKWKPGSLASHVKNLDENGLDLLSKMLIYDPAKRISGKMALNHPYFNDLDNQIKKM
Chain of Cyclin-dependent kinase 1/cyclin B1 (Homo sapiens) (P14635 whole entry, looked up): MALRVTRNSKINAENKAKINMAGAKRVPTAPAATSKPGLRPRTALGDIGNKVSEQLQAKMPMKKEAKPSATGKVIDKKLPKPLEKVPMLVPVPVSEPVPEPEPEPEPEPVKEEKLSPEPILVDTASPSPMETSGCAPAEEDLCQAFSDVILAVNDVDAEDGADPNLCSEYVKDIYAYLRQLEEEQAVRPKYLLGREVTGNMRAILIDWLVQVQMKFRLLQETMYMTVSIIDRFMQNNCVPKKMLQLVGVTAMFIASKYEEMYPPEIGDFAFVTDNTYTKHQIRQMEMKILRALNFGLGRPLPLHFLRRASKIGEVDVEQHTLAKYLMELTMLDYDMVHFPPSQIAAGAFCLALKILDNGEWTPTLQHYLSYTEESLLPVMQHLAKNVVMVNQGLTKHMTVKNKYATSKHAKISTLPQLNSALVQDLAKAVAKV

MOLM-14 [18] = assay: Cytotoxic activity against human MOLM14 cells assessed as cell viability at 10 uM incubated for 3 days by MTT assay; type: functional; conditions: MOLM-14, 72 h, read-out: Activity; summary of the method: as §2
[19] = molecular target: Cyclin-dependent kinase 2/cyclin A (Homo sapiens) (UniProt P24941+P20248+P78396); assay: Inhibition of CDK2/cyclinA assessed as enzyme residual activity at 10 uM relative to untreated control; type: protein-complex assay; summary of the method: as §1
MOLM-14 [20] = assay: Cytotoxic activity against human MOLM14 cells assessed as cell viability at 1 uM incubated for 3 days by MTT assay; type: functional; conditions: MOLM-14, 72 h, read-out: Activity; summary of the method: as §2
MOLM-14 [21] = assay: Cytotoxic activity against human MOLM14 cells assessed as cell viability at 50 uM incubated for 3 days by MTT assay; type: functional; conditions: MOLM-14, 72 h, read-out: Activity; summary of the method: as §2
MOLM-14 [22] = assay: Cytotoxic activity against human MOLM14 cells assessed as cell viability at 0.5 uM incubated for 3 days by MTT assay; type: functional; conditions: MOLM-14, 72 h, read-out: Activity; summary of the method: as §2
HUVEC [23] = assay: Induction of apoptosis in human HUVEC assessed as accumulation at subG1 phase at 2.6 uM incubated for 4 days by flow cytometry (reference value: 15.4 +/- 1.5%); type: functional
[24] = molecular target: T1, Glycogen synthase kinase-3 beta (Homo sapiens, UniProt P49841); assay: Inhibition of GSK3beta assessed as enzyme residual activity at 10 uM relative to untreated control; summary of the method: as §1
MKN-45 [25] = assay: Induction of apoptosis in human MKN45 assessed as accumulation at subG1 phase at 1 uM incubated for 7 days by flow cytometry (reference value: 10.9 +/- 3.2%); type: functional
MKN-45 [26] = assay: Induction of apoptosis in human MKN45 assessed as accumulation at subG1 phase at 20 uM incubated for 7 days by flow cytometry (reference value: 10.9 +/- 3.2%); type: functional
[27] = molecular target: Protein kinase C epsilon type (Homo sapiens) (UniProt Q02156); assay: Inhibition of PKCepsilon assessed as enzyme residual activity at 10 uM relative to untreated control; summary of the method: as §1
Chain of Protein kinase C epsilon type (Homo sapiens) (Q02156 whole entry): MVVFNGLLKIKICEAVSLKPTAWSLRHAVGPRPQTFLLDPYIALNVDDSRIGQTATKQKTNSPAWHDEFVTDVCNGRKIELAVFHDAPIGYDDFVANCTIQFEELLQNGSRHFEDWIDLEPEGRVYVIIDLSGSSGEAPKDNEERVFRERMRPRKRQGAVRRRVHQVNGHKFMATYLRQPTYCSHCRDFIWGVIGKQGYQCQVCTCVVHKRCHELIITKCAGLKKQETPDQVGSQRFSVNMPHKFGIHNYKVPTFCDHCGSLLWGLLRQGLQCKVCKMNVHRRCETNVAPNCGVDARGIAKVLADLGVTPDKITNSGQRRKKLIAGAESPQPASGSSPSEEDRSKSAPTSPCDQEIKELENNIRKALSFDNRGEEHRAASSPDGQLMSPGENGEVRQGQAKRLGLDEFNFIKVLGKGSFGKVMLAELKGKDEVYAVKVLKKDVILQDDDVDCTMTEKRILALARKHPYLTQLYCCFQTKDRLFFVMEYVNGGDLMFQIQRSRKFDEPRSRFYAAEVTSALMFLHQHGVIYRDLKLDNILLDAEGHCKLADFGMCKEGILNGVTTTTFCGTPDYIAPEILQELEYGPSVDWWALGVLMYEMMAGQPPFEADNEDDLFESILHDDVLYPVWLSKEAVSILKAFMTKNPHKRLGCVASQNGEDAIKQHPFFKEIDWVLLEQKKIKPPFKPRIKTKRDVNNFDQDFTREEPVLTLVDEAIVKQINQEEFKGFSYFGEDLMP

[28] = molecular target: Protein kinase C iota type (Homo sapiens) (UniProt P41743); assay: Inhibition of PKCiota assessed as enzyme residual activity at 10 uM relative to untreated control; summary of the method: as §1
MKN-45 [29] = assay: Cytotoxic activity against human MKN45 cells assessed as cell viability at 0.5 uM incubated for 5 days by MTT assay; type: functional; conditions: MKN-45, 120 h, read-out: Activity; summary of the method: as §2
MKN-45 [30] = assay: Cytotoxic activity against human MKN45 cells assessed as cell viability at 50 uM incubated for 5 days by MTT assay; type: functional; conditions: MKN-45, 120 h, read-out: Activity; summary of the method: as §2
[31] = molecular target: T1, Glycogen synthase kinase-3 beta; assay: Inhibition of GSK3beta
Summary of the method: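 IC50 determined by a commercial kinase profiling service (Millipore IC50 Profiler); duplicate testing.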

MOLM-14 [32] = assay: Cytotoxic activity against human MOLM14 cells assessed as cell viability at 20 uM incubated for 3 days by MTT assay; type: functional; conditions: MOLM-14, 72 h, read-out: Activity; summary of the method: as §2
[33] = molecular target: CDK6/cyclin D3 (Homo sapiens) (UniProt P30281+Q00534); assay: Inhibition of CDK6/cyclinD3 assessed as enzyme residual activity at 10 uM relative to untreated control; type: protein-complex assay; summary of the method: as §1
[34] = molecular target: RAF proto-oncogene serine/threonine-protein kinase (Homo sapiens) (UniProt P04049); assay: Inhibition of c-RAF assessed as enzyme residual activity at 10 uM relative to untreated control; summary of the method: as §1
Chain of RAF proto-oncogene serine/threonine-protein kinase (Homo sapiens) (P04049 whole entry): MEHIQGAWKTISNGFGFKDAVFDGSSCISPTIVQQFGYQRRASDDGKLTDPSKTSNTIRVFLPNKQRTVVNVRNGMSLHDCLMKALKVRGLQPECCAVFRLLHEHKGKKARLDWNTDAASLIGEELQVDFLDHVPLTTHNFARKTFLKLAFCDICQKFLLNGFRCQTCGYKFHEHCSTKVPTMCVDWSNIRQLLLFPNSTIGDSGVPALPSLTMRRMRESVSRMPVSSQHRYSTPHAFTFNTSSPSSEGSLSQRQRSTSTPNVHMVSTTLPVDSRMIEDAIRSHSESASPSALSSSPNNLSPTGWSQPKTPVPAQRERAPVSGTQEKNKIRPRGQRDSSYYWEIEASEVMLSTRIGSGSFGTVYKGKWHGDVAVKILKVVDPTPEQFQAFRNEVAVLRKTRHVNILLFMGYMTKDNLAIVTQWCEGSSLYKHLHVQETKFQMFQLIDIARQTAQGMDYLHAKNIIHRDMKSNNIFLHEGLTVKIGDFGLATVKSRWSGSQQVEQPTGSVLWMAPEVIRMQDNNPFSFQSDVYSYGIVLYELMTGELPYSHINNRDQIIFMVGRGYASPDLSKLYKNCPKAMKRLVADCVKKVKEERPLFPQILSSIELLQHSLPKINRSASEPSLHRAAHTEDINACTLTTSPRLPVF

[35] = molecular target: Receptor-type tyrosine-protein kinase FLT3 (Homo sapiens) (UniProt P36888); assay: Inhibition of FLT3 assessed as enzyme residual activity at 10 uM relative to untreated control; summary of the method: as §1
HT-29 = assay: Cytotoxic activity against human HT-29 cells assessed as cell viability at 52 uM incubated for 3 days by MTT assay; type: functional; conditions: HT-29, 72 h, read-out: Activity; summary of the method: as §2
[36] = molecular target: T2, Receptor-type tyrosine-protein kinase FLT3 (Homo sapiens, UniProt P36888); assay: Inhibition of FLT3
T2 sequence (P36888 whole entry): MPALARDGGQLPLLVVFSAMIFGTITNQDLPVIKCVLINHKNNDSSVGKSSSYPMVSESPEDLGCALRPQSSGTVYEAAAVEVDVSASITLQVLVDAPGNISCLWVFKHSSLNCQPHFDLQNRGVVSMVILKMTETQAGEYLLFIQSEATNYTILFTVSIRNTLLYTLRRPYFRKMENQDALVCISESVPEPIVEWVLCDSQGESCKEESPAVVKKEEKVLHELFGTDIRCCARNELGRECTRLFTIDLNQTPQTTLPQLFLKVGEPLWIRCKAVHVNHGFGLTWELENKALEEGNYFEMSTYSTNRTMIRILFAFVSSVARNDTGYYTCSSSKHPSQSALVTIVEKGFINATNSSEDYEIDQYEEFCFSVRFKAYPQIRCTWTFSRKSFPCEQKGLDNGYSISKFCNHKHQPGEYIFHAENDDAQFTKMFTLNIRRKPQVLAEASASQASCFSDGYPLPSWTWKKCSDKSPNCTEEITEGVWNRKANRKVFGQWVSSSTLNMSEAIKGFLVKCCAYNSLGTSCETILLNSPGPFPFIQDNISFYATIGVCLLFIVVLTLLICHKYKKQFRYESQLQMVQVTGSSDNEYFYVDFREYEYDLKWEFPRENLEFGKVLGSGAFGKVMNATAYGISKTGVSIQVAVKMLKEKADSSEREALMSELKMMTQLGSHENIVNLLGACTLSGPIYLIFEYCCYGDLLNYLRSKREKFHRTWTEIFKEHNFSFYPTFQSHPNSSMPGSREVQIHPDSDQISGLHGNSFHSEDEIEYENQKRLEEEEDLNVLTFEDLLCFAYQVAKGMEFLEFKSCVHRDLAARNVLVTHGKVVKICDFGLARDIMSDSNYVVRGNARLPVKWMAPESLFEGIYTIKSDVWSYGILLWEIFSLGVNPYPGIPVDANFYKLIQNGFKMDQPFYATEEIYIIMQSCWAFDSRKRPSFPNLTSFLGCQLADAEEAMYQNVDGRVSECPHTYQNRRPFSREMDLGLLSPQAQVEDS
Summary of the method: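 Run as an outsourced kinase profiling service (Millipore IC50 Profiler), with the protocol referred to the provider. Gives IC50 values and residual activity at 10 μM test compound. Compounds tested in duplicate.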

COc1cc(C2=C(c3c[nH]c4ncccc34)C(=O)NC2=O)cc(OC)c1OC
Activity [1]: 109%
Activity [2]: 97%
Activity [3]: 89%
Activity (MKN-45 [4]): 37.8%
viability at 20 µM (MKN-45 [5]): 57.1%
Activity [6]: 84%
viability at 1 µM (MKN-45 [7]): 110%
viability at 10 µM (MKN-45 [8]): 58.7%
Activity [9]: 93%
inhibition (INH) [10]: 61%
Activity (HUVEC [11]): 26.7%
Activity [12]: 77%
Activity [13]: 0%
Activity (MKN-45 [14]): 16.3%
viability at 5 µM (MKN-45 [15]): 86.8%
Activity (MKN-45 [16]): 50.7%
Activity [17]: 92%
viability at 10 µM (MOLM-14 [18]): 4.41%
Activity [19]: 94%
viability at 1 µM (MOLM-14 [20]): 38.9%
viability at 50 µM (MOLM-14 [21]): 1.77%
viability at 0.5 µM (MOLM-14 [22]): 65.9%
Activity (HUVEC [23]): 49.2%
Activity [24]: 50%
Activity (MKN-45 [25]): 9.3%
Activity (MKN-45 [26]): 65.9%
Activity [27]: 77%
Activity [28]: 69%
viability at 0.5 µM (MKN-45 [29]): 113%
viability at 50 µM (MKN-45 [30]): 44.7%
IC50 [31]: ≥ 10 µM
viability at 20 µM (MOLM-14 [32]): 3.56%
Activity [33]: 99%
Activity [34]: 111%
Activity [35]: 2%

COc1ccccc1C1=C(c2c[nH]c3ncccc23)C(=O)NC1=O
inhibition (INH) [10]: 30%

COc1cc(C2=C(c3c[nH]c4cccnc34)C(=O)NC2=O)cc(OC)c1OC
viability at 52 µM (HT-29): 65.8%
inhibition (INH) [10]: 10%
Activity (HUVEC [11]): 14.2%
Activity (HUVEC [23]): 16.3%
IC50 [36]: ≥ 1.5 µM
